Results reported in ChEMBL document CHEMBL4014327 (J Med Chem, 2017).
≈ marks a conversion by molar mass, not a printed value. Calls of active or inactive are those of the source. The calls are words filed in the database; no cut-off is given here.

Assays:
[1] = Apparent permeability in RRCK cells from apical to basolateral side; assay type: ADME, cell-based, Canis lupus familiaris, MDCKII-LE; details: dog, MDCK
In short: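 RRCK cell monolayer permeability assay; apparent permeability reported in cm/s.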

[2] = Apparent intrinsic clearance in human liver microsomes; assay type: ADME, microsome; details: read-out: CLH(app)
[3] = Lipophilicity, log D of compound; assay type: physicochemical; details: octanol/water
[4] = biological target: CYP1A2 (Homo sapiens, UniProt P05177); experiment: Inhibition of CYP1A2 in human liver microsomes at 3 uM; assay type: ADME
[5] = Fraction unbound in rat plasma; assay type: ADME, cell-free
In short: (§1)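 Fraction unbound in plasma measured by equilibrium dialysis.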

[6] = Oral bioavailability in rat; assay type: ADME, organism-based; details: in vivo
[7] = biological target: CYP3A4 (Homo sapiens, UniProt P08684); experiment: Inhibition of CYP3A4 in human liver microsomes at 3 uM; assay type: ADME
[8] = tested on: Rattus norvegicus; experiment: Antiinflammatory activity in Lewis rat CIA model assessed as reduction in paw swelling at 100 mg/kg, po bid treated on day 11 post immunization for 8 days by plethysmographic method; assay type: functional, organism-based
In short: (§2)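 Female Lewis rats (about 7−9 weeks old, n = 10 per group) immunized on day 0 with bovine type II collagen in incomplete Freund's adjuvant and boosted on day 7. Oral dosing twice daily as solution or suspension in vehicle (0.5% methylcellulose, 2% Tween 80 in water), vehicle-only controls. Paw volume measured daily by plethysmograph, body weight recorded daily.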

[9] = biological target: CYP2C8 (Homo sapiens, UniProt P10632); experiment: Inhibition of CYP2C8 in human liver microsomes at 3 uM; assay type: ADME
[10] = tested on: Rattus norvegicus; experiment: Antiinflammatory activity in Lewis rat CIA model assessed as reduction in paw swelling at 30 mg/kg, po bid treated on day 11 post immunization for 8 days by plethysmographic method; assay type: functional, organism-based; in short: as §2
[11] = tested on: Rattus norvegicus; experiment: Clearance in iv dosed rat; assay type: ADME, organism-based; details: in vivo
[12] = biological target: CYP2C9 (Homo sapiens, UniProt P11712); experiment: Inhibition of CYP2C9 in human liver microsomes at 3 uM; assay type: ADME
[13] = tested on: Rattus norvegicus; experiment: In vivo receptor occupancy at IRAK4 in spleen of Lewis rat CIA model at 100 mg/kg, po measured at 1 hr postdose; assay type: functional
In short: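 Lewis female rats (7–9 wk, n = 10/group), immunized with bovine type II collagen/IFA on day 0 and boosted day 7. Oral dosing twice daily in therapeutic mode (started after disease onset), vehicle 0.5% methylcellulose, 2% Tween 80 in water. Spleens sampled 1 h postdose, flash frozen. Kinase occupancy measured by KiNativ profiling with an ATP-competitive probe.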

[14] = biological target: CYP2D6 (Homo sapiens, UniProt P10635); experiment: Inhibition of CYP2D6 in human liver microsomes at 3 uM; assay type: ADME
[15] = biological target: T1, Interleukin-1 receptor-associated kinase 4 (Homo sapiens) (UniProt Q9NWZ3); experiment: Inhibition of IRAK4 in human THP1 cell lysate
T1 sequence (whole entry): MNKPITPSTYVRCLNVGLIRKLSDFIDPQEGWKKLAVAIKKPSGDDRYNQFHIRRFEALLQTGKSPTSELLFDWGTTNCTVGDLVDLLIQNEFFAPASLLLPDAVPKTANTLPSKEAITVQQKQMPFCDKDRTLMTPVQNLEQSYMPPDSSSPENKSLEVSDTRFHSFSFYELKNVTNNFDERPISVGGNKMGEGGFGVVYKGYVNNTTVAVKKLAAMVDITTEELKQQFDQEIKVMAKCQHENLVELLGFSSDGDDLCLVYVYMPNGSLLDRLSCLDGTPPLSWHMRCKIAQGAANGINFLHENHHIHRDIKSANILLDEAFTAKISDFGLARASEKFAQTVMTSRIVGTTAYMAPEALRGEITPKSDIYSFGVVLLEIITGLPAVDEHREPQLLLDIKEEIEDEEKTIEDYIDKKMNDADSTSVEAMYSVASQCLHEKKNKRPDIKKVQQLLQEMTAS

[16] = tested on: Rattus norvegicus; experiment: In vivo receptor occupancy at IRAK4 in spleen of po dosed Lewis rat CIA model measured at 1 hr postdose; assay type: functional, organism-based
[17] = Half life in rat; assay type: ADME; details: in vivo
[18] = biological target: Voltage-gated inwardly rectifying potassium channel KCNH2 (Homo sapiens, UniProt Q12809); experiment: Inhibition of human ERG
[19] = Thermodynamic solubility of compound at pH 6.5; assay type: physicochemical; details: buffer, read-out: Therm_solubility
[20] = Fraction unbound in human plasma; assay type: ADME, cell-free; in short: as §1
[21] = biological target: T1, Interleukin-1 receptor-associated kinase 4 (Homo sapiens); details: 236 uM
[22] = biological target: T2, Interleukin-1 receptor-associated kinase 4 (Homo sapiens, UniProt Q9NWZ3); experiment: Inhibition of N-terminal His6-tagged human full length IRAK4 preincubated for 20 mins followed by biotinylated-AGAGRDKYKTLRQIR substrate addition in presence of ATP measured after 60 mins by DELFIA method
T2 sequence (Q9NWZ3 whole entry): T1 sequence (whole entry)

[23] = biological target: T1, Interleukin-1 receptor-associated kinase 4 (Homo sapiens); details: 909 uM
[24] = biological target: T2, Interleukin-1 receptor-associated kinase 4; experiment: Inhibition of IRAK4 in human PBMC assessed as reduction in R848-stimulated TNF alpha production after 3 hrs

CYP1A2, sequence (P05177 whole entry): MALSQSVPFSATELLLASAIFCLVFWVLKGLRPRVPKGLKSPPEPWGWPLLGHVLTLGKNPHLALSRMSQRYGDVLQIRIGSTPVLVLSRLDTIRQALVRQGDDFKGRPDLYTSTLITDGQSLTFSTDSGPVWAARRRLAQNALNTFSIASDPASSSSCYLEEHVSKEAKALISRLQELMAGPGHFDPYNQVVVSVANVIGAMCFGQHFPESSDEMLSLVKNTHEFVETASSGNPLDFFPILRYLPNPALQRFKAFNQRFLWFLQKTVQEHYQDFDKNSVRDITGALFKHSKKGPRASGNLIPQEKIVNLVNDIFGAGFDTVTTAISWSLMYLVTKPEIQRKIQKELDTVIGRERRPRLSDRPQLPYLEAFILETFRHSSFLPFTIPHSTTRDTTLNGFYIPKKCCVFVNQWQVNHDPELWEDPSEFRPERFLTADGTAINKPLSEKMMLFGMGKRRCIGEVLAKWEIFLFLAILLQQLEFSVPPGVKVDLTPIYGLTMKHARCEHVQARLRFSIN
CYP2D6, sequence (P10635 whole entry): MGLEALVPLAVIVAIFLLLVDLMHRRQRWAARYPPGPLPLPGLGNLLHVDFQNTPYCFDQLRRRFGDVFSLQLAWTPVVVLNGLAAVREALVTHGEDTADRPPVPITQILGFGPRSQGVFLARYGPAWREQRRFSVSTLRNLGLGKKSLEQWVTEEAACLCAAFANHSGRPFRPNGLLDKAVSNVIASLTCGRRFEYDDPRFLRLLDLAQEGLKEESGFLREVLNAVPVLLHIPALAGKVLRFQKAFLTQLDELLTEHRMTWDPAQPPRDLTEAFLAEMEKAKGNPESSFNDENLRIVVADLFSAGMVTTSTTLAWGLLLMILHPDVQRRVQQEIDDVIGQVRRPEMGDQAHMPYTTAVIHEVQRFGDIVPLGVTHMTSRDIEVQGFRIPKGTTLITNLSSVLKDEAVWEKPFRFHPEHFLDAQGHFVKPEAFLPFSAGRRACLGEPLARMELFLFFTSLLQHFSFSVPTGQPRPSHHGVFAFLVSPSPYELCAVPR
CYP2C9, sequence (P11712 whole entry): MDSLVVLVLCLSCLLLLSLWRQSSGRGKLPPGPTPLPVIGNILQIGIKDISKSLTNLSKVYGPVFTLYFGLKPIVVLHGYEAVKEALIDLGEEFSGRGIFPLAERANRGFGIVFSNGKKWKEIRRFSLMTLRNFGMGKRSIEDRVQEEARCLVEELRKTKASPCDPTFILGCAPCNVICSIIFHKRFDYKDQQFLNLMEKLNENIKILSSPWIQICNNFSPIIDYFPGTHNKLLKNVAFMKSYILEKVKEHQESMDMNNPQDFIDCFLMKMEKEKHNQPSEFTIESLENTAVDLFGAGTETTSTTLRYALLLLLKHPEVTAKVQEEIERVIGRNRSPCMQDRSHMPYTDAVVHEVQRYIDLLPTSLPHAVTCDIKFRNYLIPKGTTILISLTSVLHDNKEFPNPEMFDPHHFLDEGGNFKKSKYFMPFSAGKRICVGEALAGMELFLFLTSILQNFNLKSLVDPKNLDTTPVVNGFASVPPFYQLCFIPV
Voltage-gated inwardly rectifying potassium channel KCNH2, sequence (Q12809 whole entry): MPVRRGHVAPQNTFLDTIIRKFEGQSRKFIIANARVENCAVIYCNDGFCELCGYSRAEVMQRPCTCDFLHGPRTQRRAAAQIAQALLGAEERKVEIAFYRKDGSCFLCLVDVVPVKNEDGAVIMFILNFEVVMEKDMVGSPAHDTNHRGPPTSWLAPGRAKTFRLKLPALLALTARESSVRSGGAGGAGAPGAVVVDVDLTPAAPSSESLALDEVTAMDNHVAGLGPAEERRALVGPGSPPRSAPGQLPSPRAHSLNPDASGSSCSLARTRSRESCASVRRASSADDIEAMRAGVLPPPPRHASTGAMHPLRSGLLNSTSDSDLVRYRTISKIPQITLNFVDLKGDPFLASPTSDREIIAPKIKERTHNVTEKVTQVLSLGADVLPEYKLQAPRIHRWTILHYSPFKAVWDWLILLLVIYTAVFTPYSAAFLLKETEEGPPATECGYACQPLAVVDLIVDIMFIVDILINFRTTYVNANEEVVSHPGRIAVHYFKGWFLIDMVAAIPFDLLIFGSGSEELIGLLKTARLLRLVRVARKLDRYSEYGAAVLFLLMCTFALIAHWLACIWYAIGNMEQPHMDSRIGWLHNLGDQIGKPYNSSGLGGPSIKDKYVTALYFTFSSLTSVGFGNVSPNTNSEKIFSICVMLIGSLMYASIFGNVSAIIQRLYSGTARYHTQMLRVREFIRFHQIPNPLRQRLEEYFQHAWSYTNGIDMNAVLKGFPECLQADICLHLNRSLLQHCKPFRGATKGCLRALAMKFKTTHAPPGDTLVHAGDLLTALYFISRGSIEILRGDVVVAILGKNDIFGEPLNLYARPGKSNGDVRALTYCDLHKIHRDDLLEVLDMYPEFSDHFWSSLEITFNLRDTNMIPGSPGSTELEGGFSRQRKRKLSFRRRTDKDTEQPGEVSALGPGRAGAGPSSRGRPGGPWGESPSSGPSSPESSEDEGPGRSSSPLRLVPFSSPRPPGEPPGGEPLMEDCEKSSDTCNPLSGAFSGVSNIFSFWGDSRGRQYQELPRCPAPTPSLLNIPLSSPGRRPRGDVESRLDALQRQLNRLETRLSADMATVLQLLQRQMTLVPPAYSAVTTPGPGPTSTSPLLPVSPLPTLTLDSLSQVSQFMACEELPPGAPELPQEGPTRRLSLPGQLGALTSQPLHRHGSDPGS
CYP3A4, sequence (P08684 whole entry): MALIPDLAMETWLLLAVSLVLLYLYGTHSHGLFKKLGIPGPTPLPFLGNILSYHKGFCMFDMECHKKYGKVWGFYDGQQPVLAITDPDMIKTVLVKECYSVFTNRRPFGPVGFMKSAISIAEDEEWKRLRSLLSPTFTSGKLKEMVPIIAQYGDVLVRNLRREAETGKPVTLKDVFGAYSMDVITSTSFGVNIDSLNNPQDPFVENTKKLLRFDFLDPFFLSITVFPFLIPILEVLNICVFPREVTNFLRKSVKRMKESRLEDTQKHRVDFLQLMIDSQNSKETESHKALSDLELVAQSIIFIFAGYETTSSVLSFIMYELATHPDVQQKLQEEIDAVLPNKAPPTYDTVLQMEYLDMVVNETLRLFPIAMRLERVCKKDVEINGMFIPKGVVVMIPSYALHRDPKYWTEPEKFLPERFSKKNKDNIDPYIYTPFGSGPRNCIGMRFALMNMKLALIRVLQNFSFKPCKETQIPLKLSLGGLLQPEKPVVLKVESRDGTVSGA
CYP2C8, sequence (P10632 whole entry): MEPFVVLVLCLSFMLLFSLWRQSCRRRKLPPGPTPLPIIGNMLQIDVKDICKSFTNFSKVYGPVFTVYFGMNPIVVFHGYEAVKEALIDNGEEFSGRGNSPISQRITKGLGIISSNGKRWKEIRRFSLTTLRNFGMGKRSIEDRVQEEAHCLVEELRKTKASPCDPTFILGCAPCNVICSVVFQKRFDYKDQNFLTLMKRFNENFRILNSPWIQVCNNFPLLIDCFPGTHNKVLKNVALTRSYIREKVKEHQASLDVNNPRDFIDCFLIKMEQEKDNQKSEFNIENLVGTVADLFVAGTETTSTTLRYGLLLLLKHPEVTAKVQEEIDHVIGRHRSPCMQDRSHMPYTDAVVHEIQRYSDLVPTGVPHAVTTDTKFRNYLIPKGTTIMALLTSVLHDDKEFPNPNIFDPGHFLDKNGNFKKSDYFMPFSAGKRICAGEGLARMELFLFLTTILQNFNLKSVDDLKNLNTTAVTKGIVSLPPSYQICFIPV

Compound	Papp A→B [1] [×10⁻⁶ cm/s]	microsomal CLint [2] [µL/min/mg]	also measured
CC[C@H]1[C@@H](COc2nccc3cc(C(N)=O)c(OC)cc23)NC(=O)[C@@H]1F	14.2	15	
COc1cc2c(OC[C@@H]3CCC(=O)N3)cccc2cc1C(N)=O	14.2	13	logD [3]: 1.5
COc1cc2c(OC[C@H]3NC(=O)C[C@H]3C)nccc2cc1C(N)=O	10.5	< 9	
CC(C)Oc1cc2c(OC[C@@H]3CCC(=O)N3)nccc2cc1C(N)=O	10.7	10	inhibition at 3 µM [4]: < 10%; fraction unbound [5]: 0.21; bioavailability [6]: 57%; inhibition at 3 µM [7]: < 10%; Activity [8]: Active; inhibition at 3 µM [9]: < 10%; Activity [10]: Active; clearance [11]: 23 mL/min/kg; inhibition at 3 µM [12]: 13.6%; Occ [13]: 80%; inhibition at 3 µM [14]: < 10%; inhibition [15]: Active; Occ [16]: Dose-dependent effect; half-life [17]: 72 min; IC50 [18]: > 30 µM; solubility thermodynamic [19]: 78 µM (≈ 26.8 µg/mL); fraction unbound [20]: 0.29
CC[C@@H]1CC(=O)N[C@@H]1COc1nccc2cc(C(N)=O)c(OC)cc12	17.9	14	
COc1cc2c(OC[C@H]3NC(=O)[C@@H](F)[C@H]3C)nccc2cc1C(N)=O	9.9	< 9	
COc1cc2c(OC[C@H]3NC(=O)[C@@H]4[C@@H](C)[C@@H]43)nccc2cc1C(N)=O	13.5	< 8	
CC(C)Oc1cc2c(OC[C@H]3CCC(=O)N3)nccc2cc1C(N)=O	10.5		
CC(C)Oc1ccccc1C(N)=O			inhibition [21]: > 10%; IC50 [22]: 55000 nM; inhibition [23]: > 50%
CCOc1cc2c(OC[C@@H]3CCC(=O)N3)nccc2cc1C(N)=O	10.6	9	
CCC[C@@H]1CC(=O)N[C@@H]1COc1nccc2cc(C(N)=O)c(OC)cc12	18.9	44	IC50 [24]: 28.4 nM
CC(C)Oc1cc2ccccc2cc1C(N)=O			IC50 [22]: 2090 nM
CC(C)Oc1cc2c(O[C@@H]3CCCNC3)nccc2cc1C(N)=O	11.4	11	IC50 [24]: 1550 nM; IC50 [22]: 121 nM; logD [3]: 0.7
COc1cc2c(OC[C@H]3NC(=O)[C@H](F)[C@H]3C)nccc2cc1C(N)=O	10.4	12	
COC[C@@H]1CC(=O)N[C@@H]1COc1nccc2cc(C(N)=O)c(OC)cc12	12.5	< 8	IC50 [24]: 373 nM
CC(C)Oc1cc2c(O[C@@H]3CCCNC3)ccnc2cc1C(N)=O	2.8		IC50 [22]: 146 nM; logD [3]: 0.4
CC(C)Oc1cc2c(-c3ccc(C#N)cc3)cccc2cc1C(N)=O			IC50 [22]: 71.9 nM
COc1cc2c(OC[C@H]3NC(=O)[C@H](C)[C@H]3C)nccc2cc1C(N)=O	13.9	32	

Now from value to compound, other results behind:

Papp A→B [1] [×10⁻⁶ cm/s]	microsomal CLint [2] [µL/min/mg]	Compound	also measured
16.3	< 8	COc1cc2c(OC[C@H]3NC(=O)[C@@]4(F)[C@@H]3[C@@H]4C)nccc2cc1C(N)=O	
9.9	9	COc1cc2c(OC[C@@H]3CCC(=O)N3)nccc2cc1C(N)=O	bioavailability [6]: 44%; clearance [11]: 35 mL/min/kg; logD [3]: 0.9; half-life [17]: 60 min
5.8	< 8	COc1cc2c(OC[C@@H]3CCC(=O)N3)ccnc2cc1C(N)=O	
11.7	< 8	COc1cc2c(OC[C@H]3NC(=O)[C@@H]4C[C@H]34)nccc2cc1C(N)=O	
15.8	9	COc1cc2c(OC[C@H]3NC(=O)[C@@H](C)[C@H]3C)nccc2cc1C(N)=O	
